Test results taken from ChEMBL document CHEMBL3603766, “Structure-activity studies of Wnt/β-catenin inhibition in the Niclosamide chemotype: Identification of derivatives with improved drug exposure” (Bioorg Med Chem, 2015).
The source made the active and inactive calls. The calls are words filed in the database; no cut-off is given here.

Assays:
U2OS = assay: Inhibition of Wnt/beta-catenin in human U2OS cells assessed as internalization of frizzled-GFP at 12.5 uM after 6 hrs by confocal microscopic analysis; format: cell-based
How it was run: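 U2OS cells stably expressing Frizzled1-GFP, plated 24 h, then exposed to 12.5 μM compound or DMSO for 6 h at 37 °C. Fixed with 4% paraformaldehyde and imaged by confocal microscopy (488 nm excitation). Punctate scored blind twice on a 0–5 scale against DMSO control.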

HEK293 = assay: Inhibition of Wnt/beta-catenin in HEK293 cells assessed as inhibition of Wnt3A-stimulated TOPFlash activity after 8 hrs; format: cell-based; conditions: Homo sapiens, HEK293, 8 h
How it was run: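 HEK293 cells stably carrying p8xTOPFlash and Renilla pRL-TK, seeded at 100% confluency. Cells given Wnt-3A conditioned medium (from L Wnt-3A cells) containing compound (0.04–10 μM) or DMSO for 8 h. Lysed and read by dual luciferase, firefly normalized to Renilla, Wnt3A+DMSO = 100%. IC50 fit, mean ± SEM, n ≥ 2.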

HCT-116 [1] = assay: Cytotoxicity against human HCT116 cells assessed as growth inhibition after 72 hrs by MTS assay; format: functional, cell-based; conditions: HCT-116, 72 h
How it was run: (§1)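 HCT116 colon cancer cells seeded at 5000 cells/well, exposed to compound at 0.04–10 μM for 72 h, then read by colorimetric MTS. Viability normalized to DMSO set at 100%. IC50 from curve fit, mean ± SEM, n = 3.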

[2] = Oral bioavailability in Sprague-Dawley rat at 5 mg/kg; format: ADME, organism-based; conditions: in vivo
[3] = Total clearance in Sprague-Dawley rat at 2 mg/kg, iv; format: ADME, organism-based; conditions: in vivo
[4] = Volume of distribution at steady state in Sprague-Dawley rat at 2 mg/kg, iv; format: ADME, organism-based; conditions: in vivo
[5] = Half life in Sprague-Dawley rat at 2 mg/kg, iv; format: ADME, organism-based; conditions: in vivo
Plasma [6] = assay: Drug uptake in plasma of CD1 mouse at 200 mg/kg, po by LC/MS-MS analysis; format: ADME, organism-based; conditions: in vivo
How it was run: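 CD1 mice gavaged at 200 mg/kg with a solution (20 mg/ml) in 90% PEG 300 / 10% 1-methyl-2-pyrrolidinone. Blood sampled predose and at 0.25, 0.5, 1, 2, 4, 8 h. Plasma analyzed by LC/MS–MS, including for a potential active metabolite.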

Plasma [7] = assay: Drug metabolism in CD1 mouse plasma assessed as niclosamide production at 200 mg/kg, po measured for 24 hrs by LC/MS-MS analysis; format: ADME, organism-based; conditions: in vivo
How it was run: (§2)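 CD1 mice given prodrug orally as a solution in corn oil (20 mg/ml) at 200 mg/kg. Niclosamide in plasma quantified by LC/MS–MS, reported as ng/mL, mean ± SEM.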

Mus musculus [8] = assay: Tmax in CD1 mouse assessed as niclosamide at 200 mg/kg, po; format: ADME, organism-based; conditions: in vivo; how it was run: as §2
Mus musculus [9] = assay: Cmax in CD1 mouse assessed as niclosamide at 200 mg/kg, po; format: ADME, organism-based; design: dose 200 mg/kg, route oral; conditions: in vivo; how it was run: as §2
Mus musculus [10] = assay: Tlast in CD1 mouse assessed as niclosamide at 200 mg/kg, po; format: ADME, organism-based; conditions: in vivo; how it was run: as §2
Mus musculus [11] = assay: Clast in CD1 mouse assessed as niclosamide at 200 mg/kg, po; format: ADME, organism-based; conditions: in vivo; how it was run: as §2
Mus musculus [12] = assay: AUClast in CD1 mouse assessed as niclosamide at 200 mg/kg, po; format: ADME, organism-based; design: dose 200 mg/kg, route oral, time 0 - last; conditions: in vivo; how it was run: as §2
Mus musculus [13] = assay: Half life in CD1 mouse assessed as niclosamide at 200 mg/kg, po measured for 45 to 240 mins; format: ADME, organism-based; conditions: in vivo; how it was run: as §2
Mus musculus [14] = assay: Half life in CD1 mouse assessed as niclosamide at 200 mg/kg, po measured for 24 to 48 hrs; format: ADME, organism-based; conditions: in vivo; how it was run: as §2
Mus musculus [15] = assay: Toxicity in NOD/SCID mouse assessed as change in body weight at 200 mg/kg, po administered 6 days a week for 3 weeks; format: organism-based; conditions: in vivo
How it was run: (§3)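 NOD/SCID mice dosed orally with 200 mg/kg in corn oil, or corn oil vehicle, 6 days a week for 3 weeks. Observed throughout for side effects and behavior. Body weight taken on the first dosing day (week 0) and on the day after the last dose (week 3).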

Mus musculus [16] = assay: Toxicity in NOD/SCID mouse assessed as change in behavior at 200 mg/kg, po administered 6 days a week for 3 weeks; format: organism-based; conditions: in vivo; how it was run: as §3
Plasma [17] = assay: Drug level in CD1 mouse plasma treated with DK-520 at 200 mg/kg, po measured for 24 hrs by LC/MS-MS analysis; format: ADME, organism-based; conditions: in vivo; how it was run: as §2
[18] = Cytotoxicity against human breast cancer cells assessed as growth inhibition after 72 hrs by Cell Titer Glo Assay; format: functional, cell-based; conditions: Cancer cell lines, pooled result: one value given for 7 cell lines, strains, targets or settings
[19] = Lipophilicity, log P of the compound at pH <=4; format: physicochemical; conditions: octanol/water
[20] = Distribution coefficient, log D of the compound at pH 7; format: physicochemical; conditions: octanol/water
HCT-116 [21] = assay: Cytotoxicity against human HCT116 cells assessed as growth inhibition up to 10 uM after 72 hrs by MTS assay; format: functional, cell-based; how it was run: as §1

| Structure (SMILES) | inhibition (U2OS) | IC50 (HEK293) | also measured |
| --- | --- | --- | --- |
| O=C(Nc1cccc(Cl)c1)c1cc(Cl)ccc1O | Active | 1650 nM | – |
| O=C(Nc1ccccc1Cl)c1cc(Cl)ccc1O | inactive | 3050 nM | – |
| O=C(Nc1ccc(C(F)(F)F)cc1)c1cc(Cl)ccc1O | Active | 290 nM | IC50 (HCT-116 [1]): 670 nM |
| O=C(Nc1ccc(F)cc1)c1cc(Cl)ccc1O | inactive | 3840 nM | – |
| O=C(Nc1c(F)cccc1F)c1cc(Cl)ccc1O | – | > 12000 nM | – |
| O=C(c1ccccc1)c1ccc(NC(=O)c2cc(Cl)ccc2O)cc1 | inactive | 15000 nM | – |
| O=C(Nc1ccc(F)cc1F)c1cc(Cl)ccc1O | inactive | 4020 nM | – |
| CS(=O)(=O)c1ccc(NC(=O)c2cc(Cl)ccc2O)c(Cl)c1 | inactive | 7660 nM | – |
| O=C(Nc1cccc(C(F)(F)F)c1)c1cc(Cl)ccc1O | Active | 890 nM | – |
| O=C(Nc1ccc(Cl)cc1Cl)c1cc(Cl)ccc1O | Active | 420 nM | IC50 (HCT-116 [1]): 1180 nM; bioavailability [2]: 12%; clearance [3]: 27 mL/min/kg; Vd [4]: 0.3 L/kg; half-life [5]: 2.6 h |
| O=S(=O)(Nc1ccc(C(F)(F)F)cc1Cl)c1cc(Cl)ccc1O | inactive | 2570 nM | – |
| NC(=O)c1ccc(NC(=O)c2cc(Cl)ccc2O)cc1 | inactive | > 12000 nM | – |
| O=c1oc2ccc(Cl)cc2c(=O)n1-c1ccc(C(F)(F)F)cc1 | Active | 320 nM | – |
| O=C(Nc1ccc(C(F)(F)F)cc1F)c1cc(Cl)ccc1O | Active | 550 nM | – |
| CN(C(=O)c1cc(Cl)ccc1O)c1ccc(C(F)(F)F)cc1 | inactive | > 12000 nM | – |
| O=C(Nc1cc(Cl)ccc1Cl)c1cc(Cl)ccc1O | Active | 750 nM | – |
| O=C(Nc1ccc(F)c(Cl)c1)c1cc(Cl)ccc1O | Active | 1210 nM | – |
| O=C(Nc1ccc(C(F)(F)F)cc1Cl)c1cc(Cl)ccc1O | Active | 560 nM | IC50 (HCT-116 [1]): 540 nM; bioavailability [2]: 15%; clearance [3]: 39 mL/min/kg; Vd [4]: 1.1 L/kg; half-life [5]: 3.7 h |

| Structure (SMILES) | inhibition (U2OS) | IC50 (HEK293) | also measured |
| --- | --- | --- | --- |
| CC(=O)c1ccc(NC(=O)c2cc(Cl)ccc2O)cc1 | inactive | 6420 nM | – |
| O=C(Nc1ccc(Cl)c(Cl)c1)c1cc(Cl)ccc1O | Active | 730 nM | – |
| CCOC(=O)Oc1ccc(Cl)cc1C(=O)Nc1ccc(C(F)(F)F)cc1Cl | Active | 340 nM | IC50 (HCT-116 [1]): 510 nM |
| O=C(Nc1ccc(F)cc1Cl)c1cc(Cl)ccc1O | Active | 1410 nM | – |
| O=C(Nc1cc(Cl)ccc1O)c1ccc([N+](=O)[O-])cc1 | – | > 12000 nM | – |
| O=C(Nc1cc(Cl)cc(Cl)c1)c1cc(Cl)ccc1O | Active | 700 nM | – |
| CC(=O)Oc1ccc(Cl)cc1C(=O)Nc1ccc(C(F)(F)F)cc1Cl | Active | 320 nM | – |
| O=C(Nc1ccccc1)c1cc(Cl)ccc1O | inactive | 11800 nM | – |
| O=c1oc2ccc(Cl)cc2c(=O)n1-c1ccc([N+](=O)[O-])cc1Cl | – | 370 nM | – |
| O=C(Nc1ccc([N+](=O)[O-])cc1)c1cc(Cl)ccc1O | Active | 990 nM | – |
| O=C(Nc1ccccc1)c1ccc(NC(=O)c2cc(Cl)ccc2O)cc1 | inactive | 32900 nM | – |
| O=C(NCc1ccc(C(F)(F)F)cc1)c1cc(Cl)ccc1O | inactive | 15100 nM | – |
| O=c1oc2ccc(Cl)cc2c(=O)n1-c1ccc(C(F)(F)F)cc1Cl | Active | 330 nM | IC50 (HCT-116 [1]): 550 nM; Drug uptake (Plasma [6]): Active |
| CCCCCCCC(=O)Oc1ccc(Cl)cc1C(=O)Nc1ccc([N+](=O)[O-])cc1Cl | Active | 230 nM | IC50 (HCT-116 [1]): 610 nM; Drug metabolism (Plasma [7]): metabolite_detected; Tmax (Mus musculus [8]): 0.75 h; Cmax (Mus musculus [9]): 6100 ng/mL; Tlast (Mus musculus [10]): 72 h; Clast (Mus musculus [11]): 49 ng/mL; AUClast (Mus musculus [12]): 22400 ng·h/mL; t1/2 (Mus musculus [13]): 0.69 h; t1/2 (Mus musculus [14]): 12.2 h; Activity (Mus musculus [15]): Non-toxic; Activity (Mus musculus [16]): Non-toxic |
| O=C(Nc1ccc([N+](=O)[O-])cc1Cl)c1cc(Cl)ccc1O [NICLOSAMIDE] | Active | 340 nM | IC50 (HCT-116 [1]): 450 nM; bioavailability [2]: 10%; clearance [3]: 20 mL/min/kg; Vd [4]: 0.9 L/kg; Drug uptake (Plasma [6]): Active; Drug metabolism (Plasma [17]): metabolite_detected; IC50 [18]: 130 nM; logP [19]: 5.95; logD [20]: 4.48 |
| O=C(NC(=O)c1cc(Cl)ccc1O)c1ccc(C(F)(F)F)cc1 | inactive | > 12000 nM | – |
| O=C(Nc1c(Cl)cccc1Cl)c1cc(Cl)ccc1O | inactive | > 12000 nM | growth inhibition (GI) (HCT-116 [21]): inactive |
| O=C(Nc1ccc(Cl)cc1)c1cc(Cl)ccc1O | Active | 1300 nM | – |
